Assay results: ChEMBL document CHEMBL1208682, “New quinoline derivatives: synthesis and investigation of antibacterial and antituberculosis properties” (2010)
In brackets after ≈: the same amount, converted by molar mass.

What was measured:
Assay type in all cases: functional
[1] = test system: Staphylococcus aureus; test: Antibacterial activity against Staphylococcus aureus ATCC 25923 after 3 to 4 days by serial plate dilution method; conditions: for MIC: Staphylococcus aureus, ATCC 25923
[2] = test system: Escherichia coli; test: Antibacterial activity against Escherichia coli ATCC 25922 after 3 to 4 days by serial plate dilution method; conditions: for MIC: Escherichia coli, ATCC 25922
[3] = test system: Pseudomonas aeruginosa; test: Antibacterial activity against Pseudomonas aeruginosa ATCC 27853 after 3 to 4 days by serial plate dilution method; conditions: for MIC: Pseudomonas aeruginosa, ATCC 27853
[4] = test system: Klebsiella pneumoniae; test: Antibacterial activity against recultured Klebsiella pneumoniae after 3 to 4 days by serial plate dilution method; conditions: for MIC: Klebsiella pneumoniae
[5] = test system: Mycobacterium tuberculosis; test: Antituberculosis activity against Mycobacterium tuberculosis H37Rv ATCC 27294 after 7 days using resazurin dye by broth microdilution assay; conditions: H37Rv ATCC 27294, 168 h
Method in brief: (§1)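 M. tuberculosis H37Rv grown in Middlebrook 7H9 with 10% OADC and 0.5% glycerol, adjusted to McFarland 1.0. Compounds were dissolved in DMF as stocks and tested at final levels of 1.56, 3.12, 6.25, 12.5, 25 and 50 in 96-well REMA. Controls were DMF-only, growth, rifampicin and isoniazid. After 7 days at 37 °C, 0.01% resazurin was added for 24 h and the colour change read.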

[6] = test system: Mycobacterium tuberculosis; test: Antituberculosis activity against Mycobacterium tuberculosis at MIC concentration after 7 days using resazurin dye by broth microdilution assay; method in brief: as §1
[7] = test system: Mycobacterium tuberculosis; test: Antituberculosis activity against Mycobacterium tuberculosis; method in brief: as §1

Row | Compound | diameter of the inhibition zone (DIZ) [1] [mm] | MIC [1] [µg/mL] | diameter of the inhibition zone (DIZ) [2] [mm] | MIC [2] [µg/mL] | diameter of the inhibition zone (DIZ) [3] [mm] | MIC [3] [µg/mL] | diameter of the inhibition zone (DIZ) [4] [mm] | MIC [4] [µg/mL] | MIC [5] [µM] | inhibition (INH) [6] [%] | MIC [7] [µg/mL]
1 | CCCCCCC/C=N/Nc1cc(C(F)(F)F)nc2c(C(F)(F)F)cccc12 | 12 | 12.5 (≈ 30.8 µM) | 24 | 6.25 (≈ 15.4 µM) | 14 | 12.5 (≈ 30.8 µM) | 12 | 12.5 (≈ 30.8 µM) | 6.25 (≈ 2.53 µg/mL) | 95 | –
2 | Cc1nc[nH]c1/C=N/Nc1cc(C(F)(F)F)nc2c(C(F)(F)F)cccc12 | 24 | 6.25 (≈ 16.1 µM) | 26 | 6.25 (≈ 16.1 µM) | 25 | 6.25 (≈ 16.1 µM) | 22 | 6.25 (≈ 16.1 µM) | 3.12 (≈ 1.21 µg/mL) | 99 | –
3 | Cn1nnc2cc(/C=N/Nc3cc(C(F)(F)F)nc4c(C(F)(F)F)cccc34)ccc21 | 22 | 6.25 (≈ 14.3 µM) | 20 | 6.25 (≈ 14.3 µM) | 24 | 6.25 (≈ 14.3 µM) | 21 | 6.25 (≈ 14.3 µM) | 12.5 (≈ 5.48 µg/mL) | <90 | –
4 | FC(F)(F)c1cc(N/N=C/c2ccc3nonc3c2)c2cccc(C(F)(F)F)c2n1 | 18 | 6.25 (≈ 14.7 µM) | 22 | 6.25 (≈ 14.7 µM) | 24 | 6.25 (≈ 14.7 µM) | 20 | 6.25 (≈ 14.7 µM) | 12.5 (≈ 5.32 µg/mL) | <90 | –
5 | Cn1cccc1/C=N/Nc1cc(C(F)(F)F)nc2c(C(F)(F)F)cccc12 | 22 | 6.25 (≈ 16.2 µM) | 20 | 6.25 (≈ 16.2 µM) | 24 | 6.25 (≈ 16.2 µM) | 21 | 6.25 (≈ 16.2 µM) | 12.5 (≈ 4.83 µg/mL) | <90 | –
6 | COc1ccc2[nH]cc(/C=N/Nc3cc(C(F)(F)F)nc4c(C(F)(F)F)cccc34)c2c1 | 22 | 6.25 (≈ 13.8 µM) | 23 | 6.25 (≈ 13.8 µM) | 25 | 6.25 (≈ 13.8 µM) | 20 | 6.25 (≈ 13.8 µM) | 25 (≈ 11.3 µg/mL) | – | –
7 | FC(F)(F)Oc1cccc(/C=N/Nc2cc(C(F)(F)F)nc3c(C(F)(F)F)cccc23)c1 | 21 | 6.25 (≈ 13.4 µM) | 24 | 6.25 (≈ 13.4 µM) | 26 | 6.25 (≈ 13.4 µM) | 20 | 6.25 (≈ 13.4 µM) | 12.5 (≈ 5.84 µg/mL) | <90 | –
8 | NNC(=O)c1ccncc1 [ISONIAZID] | – | – | – | – | – | – | – | – | 1.5 (≈ 0.206 µg/mL) | 95 | –
9 | FC(F)(F)c1cc(N/N=C/C2CCCCC2)c2cccc(C(F)(F)F)c2n1 | 24 | 6.25 (≈ 16.1 µM) | 25 | 6.25 (≈ 16.1 µM) | 23 | 6.25 (≈ 16.1 µM) | 19 | 6.25 (≈ 16.1 µM) | 6.25 (≈ 2.43 µg/mL) | 95 | –
10 | CC(=O)OCc1ccc(/C=N/Nc2cc(C(F)(F)F)nc3c(C(F)(F)F)cccc23)o1 | 10 | 12.5 (≈ 28.1 µM) | 20 | 6.25 (≈ 14 µM) | 14 | 12.5 (≈ 28.1 µM) | 11 | 12.5 (≈ 28.1 µM) | > 50 | – | –
11 | OC(c1cc(C(F)(F)F)nc2c(C(F)(F)F)cccc12)C1CCCCN1 (stereo unspecified) [MEFLOQUINE] | – | – | – | – | – | – | – | – | – | – | 25 (≈ 66.1 µM)
12 | Cn1cc(Cl)c(/C=N/Nc2cc(C(F)(F)F)nc3c(C(F)(F)F)cccc23)n1 | 22 | 6.25 (≈ 14.8 µM) | 24 | 6.25 (≈ 14.8 µM) | 28 | 6.25 (≈ 14.8 µM) | 18 | 6.25 (≈ 14.8 µM) | 6.25 (≈ 2.64 µg/mL) | 95 | –
13 | COc1ccc(/C=N/Nc2cc(C(F)(F)F)nc3c(C(F)(F)F)cccc23)cc1O | 14 | 12.5 (≈ 29.1 µM) | 13 | 12.5 (≈ 29.1 µM) | 15 | 12.5 (≈ 29.1 µM) | 12 | 12.5 (≈ 29.1 µM) | 12.5 (≈ 5.37 µg/mL) | <90 | –
14 | Cc1cccc2c(/C=N/Nc3cc(C(F)(F)F)nc4c(C(F)(F)F)cccc34)c[nH]c12 | 24 | 6.25 (≈ 14.3 µM) | 27 | 6.25 (≈ 14.3 µM) | 24 | 6.25 (≈ 14.3 µM) | 19 | 6.25 (≈ 14.3 µM) | 6.25 (≈ 2.73 µg/mL) | 95 | –
15 | FC(F)(F)c1cc(N/N=C/c2cccnc2)c2cccc(C(F)(F)F)c2n1 | 22 | 6.25 (≈ 16.3 µM) | 24 | 6.25 (≈ 16.3 µM) | 25 | 6.25 (≈ 16.3 µM) | 20 | 6.25 (≈ 16.3 µM) | 12.5 (≈ 4.8 µg/mL) | <90 | –
16 | Cc1cc(C)cc(NC(=O)NNc2cc(C(F)(F)F)nc3c(C(F)(F)F)cccc23)c1 | 23 | 6.25 (≈ 14.1 µM) | 20 | 6.25 (≈ 14.1 µM) | 24 | 6.25 (≈ 14.1 µM) | 22 | 6.25 (≈ 14.1 µM) | 6.25 (≈ 2.76 µg/mL) | 95 | –
17 | COCCNC(=S)NNc1cc(C(F)(F)F)nc2c(C(F)(F)F)cccc12 | 11 | 12.5 (≈ 30.3 µM) | 10 | 12.5 (≈ 30.3 µM) | 12 | 12.5 (≈ 30.3 µM) | <10 | 50 (≈ 121 µM) | 25 (≈ 10.3 µg/mL) | – | –
18 | O=C(NNc1cc(C(F)(F)F)nc2c(C(F)(F)F)cccc12)Nc1ccc(F)cc1 | 10 | 12.5 (≈ 28.9 µM) | 10 | 12.5 (≈ 28.9 µM) | 14 | 12.5 (≈ 28.9 µM) | <10 | 50 (≈ 116 µM) | 12.5 (≈ 5.4 µg/mL) | <90 | –
19 | FC(F)(F)c1cc(N/N=C/c2c[nH]cn2)c2cccc(C(F)(F)F)c2n1 | 24 | 6.25 (≈ 16.7 µM) | 25 | 6.25 (≈ 16.7 µM) | 23 | 6.25 (≈ 16.7 µM) | 18 | 6.25 (≈ 16.7 µM) | 3.12 (≈ 1.16 µg/mL) | 99 | –
20 | COc1ccccc1NC(=O)NNc1cc(C(F)(F)F)nc2c(C(F)(F)F)cccc12 | 21 | 6.25 (≈ 14.1 µM) | 24 | 6.25 (≈ 14.1 µM) | 22 | 6.25 (≈ 14.1 µM) | 18 | 6.25 (≈ 14.1 µM) | 12.5 (≈ 5.55 µg/mL) | <90 | –
21 | FC(F)(F)c1cc(N/N=C/c2ccc3c(c2)CCO3)c2cccc(C(F)(F)F)c2n1 | 14 | 12.5 (≈ 29.4 µM) | 21 | 6.25 (≈ 14.7 µM) | 15 | 12.5 (≈ 29.4 µM) | 12 | 12.5 (≈ 29.4 µM) | 25 (≈ 10.6 µg/mL) | – | –
22 | COc1ccc(/C=N/Nc2cc(C(F)(F)F)nc3c(C(F)(F)F)cccc23)c(F)c1 | 23 | 6.25 (≈ 14.5 µM) | 25 | 6.25 (≈ 14.5 µM) | 24 | 6.25 (≈ 14.5 µM) | 22 | 6.25 (≈ 14.5 µM) | 6.25 (≈ 2.7 µg/mL) | 95 | –
23 | CO[C@H]1/C=C/O[C@@]2(C)Oc3c(C)c(O)c4c(O)c(c(/C=N/N5CCN(C)CC5)c(O)c4c3C2=O)NC(=O)/C(C)=C\C=C\[C@H](C)[C@H](O)[C@@H](C)[C@@H](O)[C@@H](C)[C@H](OC(C)=O)[C@@H]1C [RIFAMPIN] | – | – | – | – | – | – | – | – | 0.5 (≈ 0.411 µg/mL) | 99 | –
24 | FC(F)C(F)(F)Oc1cccc(/C=N/Nc2cc(C(F)(F)F)nc3c(C(F)(F)F)cccc23)c1 | 22 | 6.25 (≈ 12.5 µM) | 21 | 6.25 (≈ 12.5 µM) | 26 | 6.25 (≈ 12.5 µM) | 18 | 6.25 (≈ 12.5 µM) | 12.5 (≈ 6.24 µg/mL) | <90 | –
